According to ChEMBL document CHEMBL1126107, “Structure-activity relationships of imidazo[4,5-f]quinoline partial structures and analogs. Discovery of pyrazolo[3,4-f]quinoline derivatives as potent immunostimulants” (1992):
In brackets after ≈: the same amount, converted by molar mass.

Experiments:
Escherichia coli [1] = experiment: Minimum subcutaneous effective dose required to protect mice from systemic Escherichia coli; type: functional; conditions: sc, read-out: MED
Summary of the method: (§1)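 Female NSA (CF-1) mice, 11–16 g, dosed sc with compound in pyrogen-free saline or water 24 h before ip injection of 0.5 mL E. coli N63 (~4×10^7 CFU/mL, from log-phase L broth culture). Subtherapeutic gentamicin given sc at 0.5, 4 and 24 h postinfection. Ten mice per group. Survival versus infected untreated controls. Minimum effective dose is the sc dose giving significant protection (p < 0.05). The 100%-protection dose is also reported.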

Escherichia coli [2] = experiment: Effective dose at which 100% protection occurs in mice infected with Escherichia coli; type: functional; summary of the method: as §1
Escherichia coli [3] = experiment: In vitro antibacterial activity on sensitivity of Escherichia coli N63 to gentamicin at a concentration of 0 ug/mL; type: functional
Summary of the method: (§2)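 Checkerboard broth microdilution of E. coli N63, inoculated from overnight BHI agar growth, in Mueller-Hinton broth with serial 2-fold dilutions of aminoquinoline and gentamicin. Overnight at 37 °C. Growth read as turbidity at 600 nm, corrected with uninoculated drug-containing wells for insoluble compound. Gentamicin MIC determined at each fixed aminoquinoline concentration.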

Escherichia coli [4] = experiment: In vitro antibacterial activity on sensitivity of Escherichia coli N63 to gentamicin at a concentration of 1.56 ug/mL; type: functional; summary of the method: as §2
Escherichia coli [5] = experiment: In vitro antibacterial activity on sensitivity of Escherichia coli N63 to gentamicin at a concentration of 12.5 ug/mL; type: functional; summary of the method: as §2
Escherichia coli [6] = experiment: In vitro antibacterial activity on sensitivity of Escherichia coli N63 to gentamicin at a concentration of 25 ug/mL; type: functional; summary of the method: as §2
Escherichia coli [7] = experiment: In vitro antibacterial activity on sensitivity of Escherichia coli N63 to gentamicin at a concentration of 3.13 ug/mL; type: functional; summary of the method: as §2
Escherichia coli [8] = experiment: In vitro antibacterial activity on sensitivity of Escherichia coli N63 to gentamicin at a concentration of 50 ug/mL; type: functional; summary of the method: as §2
Mus musculus [9] = experiment: Effect of interval between drug treatment and challenge on activity in the mouse protection assay 0 days prior to infection at 1.7 mg/Kg; type: functional
Summary of the method: (§3)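 Female NSA (CF-1) mice, 11–16 g, given compound sc in pyrogen-free saline or water (suspensions homogenized) at 6, 3, 1 or 0 days before ip challenge with 0.5 mL E. coli N63 (~4×10^7 CFU/mL). Gentamicin sc at 0.5, 4 and 24 h postinfection. Ten mice per group. Percent protection = (dead in control − dead in treated) ÷ dead in control × 100.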

Mus musculus [10] = experiment: Effect of interval between drug treatment and challenge on activity in the mouse protection assay 1 days prior to infection at 1.7 mg/Kg; type: functional; summary of the method: as §3
Mus musculus [11] = experiment: Effect of interval between drug treatment and challenge on activity in the mouse protection assay 3 days prior to infection at 1.7 mg/Kg; type: functional; summary of the method: as §3
Mus musculus [12] = experiment: Effect of interval between drug treatment and challenge on activity in the mouse protection assay 6 days prior to infection at 1.7 mg/Kg; type: functional; summary of the method: as §3
Escherichia coli [13] = experiment: Compound was evaluated for efficacy in murine systemic Escherichia coli infection with subtherapeutic gentamycin treatment; type: functional; conditions: read-out: PD50
Summary of the method: (§4)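 Female NSA (CF-1) mice (11–16 g) were given test compound in pyrogen-free saline or water, or as a homogenized saline suspension, 24 h before ip challenge with 0.5 mL E. coli N63 (serotype O18) at about 4×10^7 CFU/mL. Gentamicin 0.5 mg/kg was given sc at 0.5, 4 and 24 h postinfection. Endpoint was survival, with 10 mice per group. PD50 was derived by probit analysis of pooled experiments.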

Escherichia coli [14] = experiment: Compound was evaluated for efficacy in murine systemic Escherichia coli infection without subtherapeutic gentamycin treatment; type: functional; conditions: read-out: PD50
Summary of the method: as §4, with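 “No gentamicin” for “Gentamicin 0.5 mg/kg”, “given.” for “given sc at 0.5, 4 and 24 h postinfection.”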

Escherichia coli [15] = experiment: In vitro antibacterial activity on sensitivity of Escherichia coli N63 to gentamicin at a concentration of 6.25 ug/mL
Escherichia coli [16] = experiment: In vitro antibacterial activity on sensitivity of Escherichia coli N63 to gentamicin at a concentration of 100 ug/mL; type: functional; summary of the method: as §2
Mus musculus [17] = experiment: Minimum subcutaneous effective dose required to protect mice from systemic Escherichia coli; ND=No dose response; type: functional, organism-based; summary of the method: as §1

For `COc1cccc(N(C)c2cc(C)nc3ccc4[nH]cnc4c23)c1`, which minimal effective dose (Escherichia coli [1]) is on record?
The minimal effective dose was > 50 mg/kg.

For `CCCCc1ccc(Nc2cc(C)nc3ccccc23)cc1`, which minimal effective dose (Escherichia coli [1]) is on record?
The minimal effective dose was > 50 mg/kg.

Which minimal effective dose (Escherichia coli [1]) does the source give for `COc1cccc(Nc2cc(C)nc(C)c2C(C)=O)c1` here?
Its minimal effective dose is > 100 mg/kg.

With `Cc1cc(Nc2ccc(OCc3ccccc3)cc2)c2ccccc2n1` as the compound, how does the minimal effective dose (Escherichia coli [1]) read?
The minimal effective dose was > 50 mg/kg.

`CCCCOc1ccc(Nc2cc(C)nc3ccc4[nH]cnc4c23)cc1` was tested. Which ED100 (Escherichia coli [2]) did it give?
The ED100 was 15 mg/kg.

And the minimal effective dose (Escherichia coli [1])?
Its minimal effective dose is 5 mg/kg.

`Cc1cc(Nc2ccc(OCc3ccccc3)cc2)c2c(ccc3c[nH]nc32)n1` was tested. Which ED100 (Escherichia coli [2]) did it give?
The ED100 was 6 mg/kg.

What about the minimal effective dose (Escherichia coli [1]) of the same compound?
The minimal effective dose was 2 mg/kg.

What does the source list for `COc1cccc(Nc2cc(C)nc3ccc4c[nH]nc4c23)c1`?
MIC (Escherichia coli [3]): 0.25 µg/mL (≈ 0.821 µM); MIC (Escherichia coli [4]): 0.25 µg/mL (≈ 0.821 µM); MIC (Escherichia coli [5]): 0.25 µg/mL (≈ 0.821 µM); MIC (Escherichia coli [6]): 0.25 µg/mL (≈ 0.821 µM); MIC (Escherichia coli [7]): 0.25 µg/mL (≈ 0.821 µM); MIC (Escherichia coli [8]): 0.25 µg/mL (≈ 0.821 µM); ED100 (Escherichia coli [2]): 17 mg/kg; minimal effective dose (Escherichia coli [1]): 6 mg/kg; Protection (Mus musculus [9]): 0%; Protection (Mus musculus [10]; in the assay text read “25 mg/Kg” for “1.7 mg/Kg”): 100%; Protection (Mus musculus [11]): 100%; Protection (Mus musculus [12]): 88%; ED50 (Escherichia coli [13]): 4.2 mg/kg; ED50 (Escherichia coli [14]): 9.8 mg/kg; MIC (Escherichia coli [15]): 0.25 µg/mL (≈ 0.821 µM)

Which minimal effective dose (Escherichia coli [1]) does the source give for `O=C(NC1CCCCC1)c1cccc2[nH]cnc12` here?
The minimal effective dose was > 50 mg/kg.

For `COc1cccc(Nc2cc(C)nc(C)c2C(C)O)c1` (stereo not drawn), which minimal effective dose (Escherichia coli [1]) is on record?
The minimal effective dose was > 100 mg/kg.

Which minimal effective dose (Escherichia coli [1]) does the source give for `N#Cc1ccc(NC(=O)c2cccc3[nH]cnc23)cc1` here?
The minimal effective dose was > 50 mg/kg.

`COc1cccc(Nc2cc(C)nc3ccccc23)c1` was tested. Which minimal effective dose (Escherichia coli [1]) did it give?
Its minimal effective dose is > 50 mg/kg.

How did the ED100 (Escherichia coli [2]) turn out when `CCCCc1ccc(Nc2cc(C)nc3ccc4[nH]cnc4c23)cc1` was run?
The ED100 was 15 mg/kg.

And the minimal effective dose (Escherichia coli [1])?
Its minimal effective dose is 5 mg/kg.

For `COc1cccc(Sc2cc(C)nc3ccc4[nH]cnc4c23)c1`, which minimal effective dose (Escherichia coli [1]) is on record?
The minimal effective dose was > 50 mg/kg.

For `COc1cccc(Nc2cc(C)nc(C)c2/C(C)=N/O)c1`, which minimal effective dose (Escherichia coli [1]) is on record?
The minimal effective dose was > 100 mg/kg.

With `Cc1cc(NC2CCCCC2)c2c(ccc3[nH]cnc32)n1` as the compound, how does the ED100 (Escherichia coli [2]) read?
The ED100 was 6 mg/kg.

And the minimal effective dose (Escherichia coli [1])?
The minimal effective dose was 6 mg/kg.

Which MIC (Escherichia coli [3]) does the source give for `Cc1cc(Nc2ccc(OCC3CCCCC3)cc2)c2c(ccc3[nH]cnc32)n1` here?
The MIC was 0.5 µg/mL (≈ 1.29 µM).

What about the MIC (Escherichia coli [4]) of the same compound?
Its MIC is 0.25 µg/mL (≈ 0.647 µM).

And the MIC (Escherichia coli [16])?
The MIC was 0.063 µg/mL (≈ 0.163 µM).

What about the MIC (Escherichia coli [5]) of the same compound?
The MIC was 0.125 µg/mL (≈ 0.323 µM).

And the MIC (Escherichia coli [6])?
Its MIC is 0.125 µg/mL (≈ 0.323 µM).

And the MIC (Escherichia coli [7])?
Its MIC is 0.25 µg/mL (≈ 0.647 µM).

What about the MIC (Escherichia coli [8]) of the same compound?
The MIC was 0.063 µg/mL (≈ 0.163 µM).

What about the ED100 (Escherichia coli [2]) of the same compound?
The ED100 was 5 mg/kg.

What about the minimal effective dose (Escherichia coli [1]) of the same compound?
Its minimal effective dose is 1 mg/kg.

What about the Protection (Mus musculus [9]) of the same compound?
The Protection was 0%.

And the Protection (Mus musculus [10])?
Its Protection is 60%.

And the Protection (Mus musculus [11])?
Its Protection is 40%.

What about the Protection (Mus musculus [12]) of the same compound?
The Protection was 0%.

And the ED50 (Escherichia coli [13])?
Its ED50 is 0.5 mg/kg.

And the ED50 (Escherichia coli [14])?
The ED50 was 1.5 mg/kg.

What about the MIC (Escherichia coli [15]) of the same compound?
The MIC was 0.25 µg/mL (≈ 0.647 µM).

`Cc1cc(Nc2ccc(OCc3ccccc3)cc2)c2c(ccc3[nH]ncc32)n1` was tested. Which MED (Mus musculus [17]) did it give?
Its MED is “No dose response”.

Which ED100 (Escherichia coli [2]) does the source give for `Cc1cc(Nc2ccc(C#N)cc2)c2c(ccc3[nH]cnc32)n1` here?
The ED100 was 2 mg/kg.

What about the minimal effective dose (Escherichia coli [1]) of the same compound?
The minimal effective dose was 2 mg/kg.

`COc1cccc(NC(=O)c2cccc3[nH]cnc23)c1` was tested. Which minimal effective dose (Escherichia coli [1]) did it give?
Its minimal effective dose is > 50 mg/kg.

Which minimal effective dose (Escherichia coli [1]) does the source give for `COc1cccc(Nc2cc(C)nc3ccc4[nH]ncc4c23)c1` here?
Its minimal effective dose is > 50 mg/kg.

For `COc1cccc(Nc2cc(C)nc3ccc4[nH]cnc4c23)c1`, which ED100 (Escherichia coli [2]) is on record?
Its ED100 is 50 mg/kg.

And the minimal effective dose (Escherichia coli [1])?
The minimal effective dose was 6 mg/kg.

For `O=C(Nc1ccc(OCC2CCCCC2)cc1)c1cccc2[nH]cnc12`, which minimal effective dose (Escherichia coli [1]) is on record?
The minimal effective dose was > 50 mg/kg.

How did the minimal effective dose (Escherichia coli [1]) turn out when `CCCCOc1ccc(Nc2cc(C)nc3ccccc23)cc1` was run?
The minimal effective dose was > 50 mg/kg.
